Screening data deposited in PubChem by several laboratories.
Hits are enriched below; roughly 1.9% of the tested compounds scored in any of these assays.
Hck-Nef inh: inhibitors of Nef-activated human Hck kinase, primary screen, biochemical, Z-Lyte FRET, 384-well, Hck-YEEI | Tyrosine-protein kinase HCK (Homo sapiens), P08631 | Recombinant Hck-YEEI plus Nef, Z-Lyte FRET kinase assay | inhibition, % at 20 µM | 220,000 compounds, 0.68% hits | AID 463187, 2010;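 active means Hck-Nef kinase inhibition above about 50%, limit read from the data; inactive means inhibition below that limit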;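 further: 0% = DMSO with Hck plus Nef and 100% = Hck alone without Nef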
Runt-SMMHC FRET: inhibitors of RUNX1 Runt–CBFb-SMMHC binding, primary screen, biochemical, FRET, Cerulean-Runt, Venus-CBFb-SMMHC, uHTS | 220,000 compounds, 0.74% hits | inhibition, % at 20 µM | Cerulean-Runt/Venus-CBFb-SMMHC FRET ratio 530/480, 1 h | Runt-related transcription factor 1 (Homo sapiens) + Core-binding factor subunit beta …;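 active means mean inhibition across duplicate retests at 20 µM reaching about 50%, limit read from the data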;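 further: 0% = DMSO wells and 100% = wells with excess untagged CBFb-SMMHC; inhibitors lower the FRET ratio by blocking Runt binding to CBFb-SMMHC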
Target sequence (Q01196 whole entry, looked up): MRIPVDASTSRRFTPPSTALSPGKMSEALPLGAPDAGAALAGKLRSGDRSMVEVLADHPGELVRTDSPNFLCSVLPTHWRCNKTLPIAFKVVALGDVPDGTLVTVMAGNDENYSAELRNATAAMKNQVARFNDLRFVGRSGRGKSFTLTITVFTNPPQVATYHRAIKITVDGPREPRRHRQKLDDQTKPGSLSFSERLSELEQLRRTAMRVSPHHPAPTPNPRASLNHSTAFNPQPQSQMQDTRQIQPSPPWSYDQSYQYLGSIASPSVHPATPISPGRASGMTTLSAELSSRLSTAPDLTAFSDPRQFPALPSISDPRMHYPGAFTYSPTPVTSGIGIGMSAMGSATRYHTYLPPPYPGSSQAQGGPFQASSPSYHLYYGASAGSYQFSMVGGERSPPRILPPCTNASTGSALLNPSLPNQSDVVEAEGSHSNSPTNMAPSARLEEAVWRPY
Target sequence (Q13951 whole entry, looked up): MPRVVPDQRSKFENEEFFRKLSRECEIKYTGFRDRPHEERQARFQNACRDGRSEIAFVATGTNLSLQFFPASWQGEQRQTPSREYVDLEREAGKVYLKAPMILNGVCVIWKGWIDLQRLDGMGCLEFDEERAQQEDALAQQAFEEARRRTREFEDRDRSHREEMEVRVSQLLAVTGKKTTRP
RanGTP-Imp inh: inhibitors of RanGTP-importin-beta interaction, primary screen, biochemical, FRET, CFP-Ran, YFP-importin-beta, homogeneous; 300,000 compounds, 1.1% hits; Ran GTPase (GTP-bound) - importin-beta complex; inhibition, % (test concentration not listed); cell-free CFP-Ran/YFP-importin-beta FRET ratio; AID 2216, 2009;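 active means more than half of the replicate wells show a fall in the fluorescence ratio signal beyond about 16%, limit read from the data, passing the limit was not always enough; inconclusive means exactly half of the replicate wells pass the set limit; inactive means fewer than half of replicates pass the limit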;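 further: 0% = DMSO wells and 100% = Ran loaded with GDP instead of GTP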
Runt-CBFb FRET: inhibitors of RUNX1 Runt–CBFb binding, primary screen, biochemical, FRET, Cerulean-Runt, Venus-CBFb, uHTS. inhibition, % at 20 µM. Runt-related transcription factor 1 (Homo sapiens) + Core-binding factor subunit beta …. Cerulean-Runt/Venus-CBFb FRET ratio 530/480, 1 h. 220,000 compounds, 0.46% hits. AID 1496, 2009;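 active means inhibition over about 50% at 20 µM in the single-dose screen, limit read from the data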;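 further: 0% = DMSO wells and 100% = excess unlabeled CBFb competitor control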
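Assay system: Cerulean-Runt domain fusion protein, energy donor; Signal: fluorescence energy transfer, 422 nm excitation, 530/480 nm emission; Timing: 1 h compound exposure, room temperature; Control set: unlabeled CBFb; Medium: Tris buffer pH 7.5 with salts and BSA; Compound: single test concentration of 20 µM, 1% DMSO final; Probe or stimulus: Venus-CBFb 100 nM.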
Hck-Nef confirm: retest of Hck:Nef kinase inhibitor hits, confirmation, biochemical, Z-Lyte FRET, 384-well, p-Tyr peptide counterscreen; Recombinant Hck-YEEI:Nef, Z-Lyte FRET kinase assay; 1,300 compounds, 28% hits; AID 463188, 2010; calls only at 10 µM; shares compounds with Hck-Nef inh;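 active means average inhibition of at least 50%, with Z-scores no higher than 3 in both the phospho-tyrosine peptide and fluorescence counterscreens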
* hit, by the source's call; i = inactive; ? = inconclusive; / = no result shown; + = active, no number.

SMILES	Hck-Nef inh	Runt-SMMHC FRET	RanGTP-Imp inh	Runt-CBFb FRET	Hck-Nef confirm
Cc1cccc(NC(=O)c2cc3cc([N+](=O)[O-])ccc3s2)n1	51*	-4	?	-3	i
COC(OC)c1ccnc(-c2ccc(OC(=O)c3ccccc3)cc2)n1	58*	-3	?	-3	i
O=C(Nc1cccc(S(=O)(=O)NC2=NCCC2)c1)c1cc(-c2ccco2)nc2ccccc12	87*	-7	-6	9	+
COc1ccc(C(=O)NNC(=O)C(Cc2ccc(O)cc2)NC(=O)c2ccccc2NC(=O)c2ccc(OC)cc2)cc1 (stereo unspecified)	22	-22	2	-7	/
CCOC(=O)c1nc(Nc2ccc(Nc3ccccc3)cc2)c2ccccc2n1	94*	-3	0	/	i
COc1ccc(C(=O)Nc2cccc(/C=C/c3nc4ccccc4c(=O)[nH]3)c2)cc1	56*	2	0	-4	i
c1ccc2[nH]c(CSc3nnc(-c4ccncc4)o3)nc2c1	-2	-3	6	-1	/
C/C=C/C=C\C(=O)Nc1cccc(C2=NOC3(C2)C[C@@H](C(N)=O)N(C(=O)c2cc([N+](=O)[O-])cc([N+](=O)[O-])c2)C3)c1 (stereo partly specified)	50*	1	0	3	i
Cc1cc(C=C2C(=O)c3ccccc3C2=O)c(C)n1-c1cccc(C(=O)O)c1	74*	-114	2	-34	+
Cc1ccc(C(=O)OCN2C(=O)c3ccccc3C2=O)o1	/	/	4	/	/
COC(=O)c1sc(N)c(C(=O)OC)c1COC(=O)[C@@H](NS(=O)(=O)c1cccc(Cl)c1)C(C)C	79*	-3	-2	-1	+
CCc1ccc(NC(=O)CCc2ccc(CC)o2)cc1	/	/	4	/	/
Nc1c(-c2ccccc2)c(CN2CCOCC2)nn1-c1ccc(C(=O)O)cc1	-3	1	32*	-1	/
O=C1c2cccc3cc([N+](=O)[O-])cc(c23)C(=O)N1/N=C/c1ccc(O)cc1O	55*	-20	3	-3	+
CC(=O)Nc1sc(N/N=C/c2ccc(C)cc2)nc1-c1ccc(C)cc1	60*	-4	-2	4	i
CCN(CC)S(=O)(=O)c1ccc(OC)c(NC(=O)COc2ccccc2[N+](=O)[O-])c1	53*	1	4	3	i
N#Cc1cc2ccc(N3CCOCC3)cc2cc1C#N	-1	-10	35*	3	/
N#C/C(=C\c1ccncc1)c1nc2ccccc2[nH]1	-23	-11	7	4	/
CSc1nnc(-c2cc(Br)ccc2N=Cc2c(C)[nH]n(-c3ccccc3)c2=O)c(=O)[nH]1	22	-2	0	5	/
CN(CC(=O)O)S(=O)(=O)c1cccs1	-2	-5	-1	0	/
O=C(NNC(=O)c1cc2cc(OC(F)(F)F)ccc2[nH]1)c1cccc(C(F)(F)F)c1	8	-3	3	1	/
Cc1ccc2cc(C#N)c(NCCNC(=S)NCCCN(C)C)nc2c1C	19	45	6	25	/
Cc1cccc2cc(C#N)c(NCCCNS(=O)(=O)c3ccc(Cl)cc3)nc12	30	74*	47*	31	/
CC(/C=C1\SC(=S)N(NS(=O)(=O)c2ccccc2)C1=O)=C\c1ccccc1	74*	-9	?	-1	/
COc1ccc(CN(C)C(=S)Nc2ccc(Cl)cc2)cc1	5	2	-5	-2	/
SMILES	Hck-Nef inh	Runt-SMMHC FRET	RanGTP-Imp inh	Runt-CBFb FRET	Hck-Nef confirm
COc1cc(C=C2C(=O)c3ccccc3C2=O)ccc1O	74*	-4	-4	-6	i
Cc1cccc(-n2c(O)c(/C=N/NC(=O)c3ccccc3Cl)c3ccccc3c2=O)n1	3	64	2	-25	/
COc1cccc(/C=N/Nc2ncnc3c2[nH]c2ccc(C)cc23)c1OC	66*	-7	7	-12	i
CCc1c(C)c(C#N)c2nc3ccccc3n2c1-n1nc(C)cc1C	0	-63	-4	-20	/
Cc1ccc(NC(=O)CCC(=O)N/N=C/c2coc3ccc(F)cc3c2=O)cc1	/	/	1	/	/
N#CC1=C(N)OC2=C(CCc3ccccc32)C1c1ccccc1Cl (stereo unspecified)	1	30	4	12	/
Oc1ccc(Cl)cc1N=Cc1sc2ccccc2c1Cl	1	17	?	/	/
COc1ccc(C=C2C(=O)c3ccccc3C2=O)cc1O	105*	0	0	0	i
COc1ccccc1NS(=O)(=O)c1cccc(-n2c(O)c(C=Nc3ccccc3C(=O)O)c3ccccc3c2=O)c1	62*	3	2	-3	i
CCCCN(CC)Cc1c(O)ccc2c3c(c(=O)oc12)CCC3	+	73*	-3	37	/
CCN(CC)CC(=O)Nc1ccc(-c2ccc(NC(=O)CN(CC)CC)c(OC)c2)cc1OC	-13	1	-1	-6	/
COC(=O)CCc1c(C)c(C#N)c2nc3ccccc3n2c1N1CCCC1	4	62	17*	13	/
COc1ccc(C(=O)Nc2ccccc2C(=O)NC(Cc2ccc(O)cc2)C(=O)NNC(=O)c2ccccc2Cl)cc1 (stereo unspecified)	66*	-8	-4	-1	i
Cc1ccc(-c2oc3ccccc3c(=O)c2OCC(=O)O)cc1	-31	0	2	-3	/
O=c1[nH]c(O)c(/C=C2\C=Nc3ccccc32)[nH]1	60*	-4	9	5	i
COc1ccc(S(=O)(=O)NCC2CCCN(Cc3cn(C)nc3C)C2)cc1 (stereo unspecified)	/	/	4	/	/
Cn1nccc1C(=O)Nc1sc2c(c1C#N)CCCC2	/	/	-3	/	/
Cc1ccc(/C=C2/NC(=O)N(Cc3ccccc3)C2=O)o1	7	25	-1	28	/
COCc1c(C(=O)N2CCN(c3ccc(C(F)(F)F)cn3)CC2)oc2ccccc12	-24	0	0	-5	/
CC(C)c1ccc(NC(=O)C2CCC(CNC(=O)[C@@H]3Cc4ccccc4CN3)CC2)cc1 (stereo partly specified)	/	/	7	/	/
COC(=O)c1c(C)c2c(C)cc3ccccn3c-2c1C(=O)OC	-3	-34	-1	-9	/
O=C(CSc1nnc(-c2ccco2)c(-c2ccco2)n1)c1ccccc1	69*	/	?	/	i
C/C(=N/NC(N)=S)c1cc2ccc(O)cc2oc1=O	187*	84*	152*	10	/
CC(=O)c1ccc(S(=O)(=O)Oc2ccc(-c3ccc(C(=O)O)cc3)cc2)cc1	/	/	-1	/	/
CCN(CC)c1ccc2cc(-c3nnc(-c4ccccc4)o3)c(=O)oc2c1	6	83*	115*	5	/
CC1=NOC(=O)/C1=C\c1ccc(-c2cccc(Cl)c2)o1	7	55*	3	21	/
O=C(N/N=C/c1ccc2c(c1)OCO2)C1COc2ccccc2O1 (stereo unspecified)	1	-2	-3	-1	/
